Screening data deposited in PubChem BioAssay by The Scripps Research Institute Molecular Screening Center.
This is a sample that favours compounds with a hit; in the whole collection about 4% have one here.
OX1R antag-1 – antagonists of human orexin 1 receptor (OX1R); inhibition, % at 6.6 µM; actives 1.8% (n = 330,000); O43613; OX1R-expressing cells, FRET antagonist read-out; in the data active = inhibition mostly above about 38%, no sharp cut-off; inactive = mostly below about 40%;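 also: 0% = agonist challenge alone and 100% = reference antagonist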
Target sequence (O43613 whole entry, looked up): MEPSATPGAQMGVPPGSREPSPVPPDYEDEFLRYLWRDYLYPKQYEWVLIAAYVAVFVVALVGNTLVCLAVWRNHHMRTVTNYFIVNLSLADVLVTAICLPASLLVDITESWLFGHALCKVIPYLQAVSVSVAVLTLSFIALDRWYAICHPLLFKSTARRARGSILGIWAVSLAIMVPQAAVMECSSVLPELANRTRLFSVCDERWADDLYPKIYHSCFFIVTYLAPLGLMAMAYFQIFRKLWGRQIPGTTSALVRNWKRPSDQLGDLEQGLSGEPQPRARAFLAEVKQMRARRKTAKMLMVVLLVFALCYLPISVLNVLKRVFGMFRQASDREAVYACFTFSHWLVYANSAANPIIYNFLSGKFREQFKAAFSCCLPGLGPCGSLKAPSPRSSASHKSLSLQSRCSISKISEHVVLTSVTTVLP
TAAR1 antag – antagonists of human TAAR1; Q96RJ0; CHO RD-HGA16 TAAR1, Fluo-8 calcium fluorescence, antagonist; inhibition, % at 3 µM; actives 1.5% (n = 360,000);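 active = inhibition above a per-plate cutoff, the mean inhibition of test compounds on that plate plus 3 SD, cut at about 49% in these data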;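 also: 0% = DMSO plus EC80 beta-PEA response and 100% = DMSO alone without agonist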
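Test system – hTAAR1-expressing CHO RD-HGA16 cells, Gα16-coupled · Also added – β-PEA at EC80 concentration, post-compound challenge · Compound – 3 µM, single point · Incubation – dye loading 75 min at 37 °C, then 30 min room temperature · Measured by – Fluo-8 intracellular calcium dye fluorescence, real-time kinetic reads · Benchmarks – vehicle and agonist controls · Replicates – singlicate, one well per test compound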
CHO parental Ca – signal in parental CHO cells, OX1R antagonist counter-screen. parental CHO-K1, ATP-induced calcium, Fluo-8 fluorescence. inhibition, % at 5.6 µM. actives 0.63% (n = 330,000). AID 463079;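 active = inhibition above that plate's mean sample inhibition plus 3 SD, cut at about 26% in these data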;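 also: 0% = ATP-challenged DMSO wells and 100% = DMSO wells without ATP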
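Measured by: calcium-sensitive Fluo-8 fluorescence / Test system: CHO parental line / Controls: ATP-challenged DMSO wells low, unchallenged DMSO wells high / Measure: % inhibition / Compound: single nominal dose of 5.6 µM per compound / Replicates: single well per compound, no replicates / Reagent: ATP as calcium-mobilizing challenge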
OX1R antag-2 – human HCRTR1 antagonism | O43613 | CHO/OX1R cells, Fluo-8 calcium fluorescence, orexin A | inhibition, % at 5 µM | actives 0.43% (n = 330,000) | AID 434989;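 active = inhibition above its plate's threshold, mean inhibition of all tested compounds on the plate plus 3 SD, cut at about 37% in these data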;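 also: 0% = orexin A challenge wells and 100% = SB-334867-A antagonist wells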
TAAR1 agonist – agonists of human TAAR1. CHO RD-HGA16 TAAR1, Fluo-8 calcium fluorescence; vehicle wells 0%, saturating PEA agonist 100%. activation, % at 3 µM. actives 0.99% (n = 360,000);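 active = activation above the mean activation of all test compounds in the run plus 3 SD, cut at about 38% in these data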
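Test system: RD-HGA16 (CHO) cells co-expressing Gα16 and hTAAR1; dosing: one-point dosing at 3 µM (nominal); timing: 17-24 h seeding, 75 min 37 °C dye, 30 min RT; signal: kinetic Fluo-8 calcium fluorescence; read-out basis: % activation relative to PEA EC100 response; controls: DMSO and PEA EC100; replicates: n 1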
Active calls of the source: *; . = no result shown.

SMILES	OX1R antag-1	TAAR1 antag	CHO parental Ca	OX1R antag-2	TAAR1 agonist
CCOC(=O)c1c(-c2ccc(OC)cc2)csc1NC(=O)CNCc1ccco1	46*	.	-20	-8	.
CC(=O)Nc1ccc(C(=O)OCC(=O)N(c2ccccc2)C2CCCCC2)cc1	11	50*	-11	-11	12
CSc1ccc(S(=O)(=O)NCC(=O)OCC(=O)NCc2ccco2)cc1[N+](=O)[O-]	44	-3	2	-9	3
Cc1ccc(S(=O)(=O)N(C)C[C@@H]2Oc3ncc(C#CCC(C)C)cc3C(=O)N([C@H](C)CO)C[C@H]2C)cc1	.	6	.	.	1
COc1ncnc2c1ncn2CCCN(C)CCc1ccccn1	.	-17	.	.	5
Oc1cc(-n2cccn2)c(O)cc1-n1cccn1	7	5	1	-14	-1
COCCNC(=O)C(c1ccc(F)cc1)N(CCOC)C(=O)CCC(=O)Nc1ccccn1 (stereo not given)	5	-7	4	-10	1
CCN(CC)S(=O)(=O)c1cccc(NC(=O)Nc2cccc(C(F)(F)F)c2)c1	39*	22	59*	20	15
C/C(Cn1nnc([N+](=O)[O-])n1)=N\NC(=O)c1ccccc1Cl	42*	4	-9	8	-3
CCN(CC)S(=O)(=O)c1ccc(Cl)c(NC(=S)NC(=O)C2CCCC2)c1	9	38	44*	67*	11
COc1cccc(NC2=C(NCCO)C(=O)c3ccccc3C2=O)c1	46*	-6	-15	-29	-1
CC(NC(=O)COC(=O)Cc1ccc(Cl)cc1)c1ccccc1 (stereo not given)	10	-20	-13	-11	1
CCN=C1NC(CCc2ccccc2)C(C(=O)OC)=C(C)N1Cc1ccc(C(F)(F)F)cc1 (stereo not given)	.	-3	.	.	8
Cc1cccc(NC(=O)CSc2nnc(NC(=O)c3ccco3)s2)c1	19	12	-15	-25	4
CC(C)OC(=O)NCCOC(=O)Nc1cccc(Cl)c1	59	30	37*	48*	14
CCCCC[C@@H](/C=C/C1C(=O)C=C[C@H]1C/C=C\CCCC(=O)OC)OC(C)=O (stereo not given in full)	.	50*	.	.	4
Cc1onc(-c2ccccc2Cl)c1C(=O)NCCn1c(C)cc2ccccc21	46*	.	-3	7	.
CCc1cc2c(N3CCN(c4ccccc4)CC3)ncnc2s1	31	66*	60*	58*	8
CN(C)/C=C/c1oc2ccc(O)cc2c1[N+](=O)[O-]	52*	3	-8	-7	2
COc1ccc(S(=O)(=O)Nc2ccc(NC(C)=O)cc2)cc1	5	18	10	-1	13
Cc1ccc(C)c(S(=O)(=O)N2CCCC2CNC(=O)C(=O)NCCc2ccco2)c1 (stereo not given)	58*	47	-15	11	12
CCCCCCCCC(=O)NNC(=O)c1c(O)c2ccccc2n(CCC)c1=O	16	-22	34*	-13	4
CC1CC(C)CN(C(=O)c2cccc(S(=O)(=O)N(C)c3ccccc3)c2)C1 (stereo not given)	.	-5	.	.	6
CC(C)Oc1ccc(Br)cc1C(=O)N/N=C/c1c[nH]c2ccccc12	40*	11	1	-4	2
COC(=O)c1ccc(COC(=O)c2ccc(CO)cc2)o1	0	0	-3	11	7
SMILES	OX1R antag-1	TAAR1 antag	CHO parental Ca	OX1R antag-2	TAAR1 agonist
COc1ccc2cc3cc(C(=O)NCc4ccccn4)oc3nc2c1	61*	-10	-31	-16	1
O=C(Cc1ccc(Cl)cc1)Nc1cccc(S(=O)(=O)Nc2ccccc2F)c1	7	4	-22	-21	10
CCN1C(=O)c2ccccc2S(=O)c2ccc(C(=O)N3CCOCC3)cc21 (stereo not given)	8	2	7	-8	0
Cc1nn(Cc2ccc(C(=O)N3CCN(C(=O)c4ccco4)CC3)o2)c(C)c1[N+](=O)[O-]	66*	-5	-12	-17	2
Cc1cc(O)c(N)c(C)c1Cl	54*	-19	-14	-22	3
COCCCNC(=O)c1ccc2sc(C3=C[C@@H](O)[C@@H](O)[C@@H](CO)O3)nc2c1	.	-12	.	.	2
Cc1onc(-c2ccccc2)c1C(=O)NC(=S)NNC(=O)c1cc(-c2ccc(F)cc2)n[nH]1	25	-6	0	-6	1
CCOC(=O)C1=C(C)N(C[C@@H]2CC[C@@H](Cc3ccc(-c4ccccc4)cc3)O2)C(=O)NC1c1ccc(-c2ccccc2)cc1 (stereo not given in full)	6	-19	2	6	0
O=C1NC[C@H](c2ccccc2)OC(=O)[C@H](Cc2ccc(F)cc2)CC/C=C/C[C@@H]1CC(=O)N(CCO)Cc1ccccc1	29	57*	-21	32	18
Cc1cccc(C(=O)NC(=S)NNC(=O)c2cccs2)c1	5	61*	-8	-4	129*
O=C(Nc1ccncc1)Nc1ccc(F)c(Cl)c1	20	19	23	21	49*
COc1ccc(-c2nn(-c3ccccc3)cc2C(=O)N2CCN(S(=O)(=O)c3ccccc3C#N)CC2)cc1	19	50*	-28	-33	4
COc1ccc(C(OCC(O)CNC(C)c2ccccc2)c2ccc(OC)cc2)cc1 (stereo not given)	1	2	-6	-12	14
Cc1cccc(-n2c(=O)c(C#N)cc3c(=O)n4ccccc4nc32)c1	60*	-32	-17	-11	0
COc1cccc(C(=O)Nn2c(-c3cccs3)nc3ccccc3c2=O)c1OC	11	36	-11	-36	8
CN(C)S(=O)(=O)c1ccc2c(c1)/C(=C/c1cc3c([nH]1)CCCC3)C(=O)N2	-3	43	36*	29	21
COc1ccccc1/C=N/NC(=O)c1cccc(OC(F)(F)C(F)F)c1	3	22	-5	-21	0
CCO[C@@H]1OC(C(=O)N2CCN(Cc3ccccc3)CC2)=C[C@H](c2ccc(Br)cc2)[C@H]1CCCO	40	49*	-15	-19	13
Cc1ccc(CSCC(=O)NN=C2CCN(C)CC2)cc1	26	-2	-7	-17	2
O=C(c1ccc2ccccc2c1)N1CCN(c2ccc([N+](=O)[O-])c(N3CCOCC3)c2)CC1	43	28	-14	-41	3
CCC1COC(c2cccn2Cc2ccccc2Cl)=N1 (stereo not given)	15	6	1	-19	21
Cc1ccc(S(=O)(=O)N2C[C@H]3[C@H]4C(=O)N(c5ccccc5)C(=O)[C@H]4CC(=O)[C@H]3[C@@H]2c2ccccc2F)cc1	.	-2	.	.	4
COC(=O)NNC(=O)c1ccc(Cl)cc1Cl	21	-23	-14	-3	6
COc1ccc(CN2C(=O)[C@H]3Cc4c([nH]c5ccccc45)C(C)(C)N3C2=O)cc1	12	56*	-7	-3	18
COCCCN1C(=O)c2ccc(C(=O)NCc3ccco3)cc2C1=O	42*	-14	-15	-17	8
